Test results: ChEMBL document CHEMBL1250442, “Inhibiting gene expression at transcription start sites in chromosomal DNA with antigene RNAs” (Nat Chem Biol, 2005)
Active and inactive are the calls of the source. No cut-off for these calls is given here.

Key:
T47D [1] = test: Inhibition of PR-B mRNA gene expression in human T47D cells at 100 nM by syber green assay; assay type: functional
Outline: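 T47D cells in RPMI-1640 with 10% FBS, NEAA, insulin, 37 °C, 5% CO2. Plated two days before transfection without antibiotics. Oligofectamine-mediated duplex RNA transfection at 100 nM final, medium changed at 24 h, harvest five days post-transfection. Total RNA extracted with TRIzol. hPR mRNA quantified by SYBR Green qPCR: 50 °C 2 min, 95 °C 10 min, then 40 cycles of 95 °C 15 s / 60 °C 1 min.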

T47D [2] = test: Effect of DNA methylation at (-36) CpG site near androgen receptor transcription start site (-9) in human T47D cells by sodium bisulfite sequencing analysis; assay type: functional, cell-based
Outline: (§1)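 T47D cells (RPMI-1640, 10% FBS, NEAA, insulin; 37 °C, 5% CO2) transfected with agRNA duplexes via Oligofectamine, medium changed at 24 h. Genomic DNA bisulphite-treated, regions around AR and hPR-B start sites PCR-amplified (HotStarTaq, 100 ng treated DNA), gel-purified, TOPO TA cloned; 5–15 colonies per plate miniprepped and sequenced.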

T47D [3] = test: Effect of DNA methylation at (-172) CpG site near androgen receptor transcription start site (-9) in human T47D cells by sodium bisulfite sequencing analysis; assay type: functional, cell-based; outline: as §1
T47D [4] = test: Effect of DNA methylation at (-167) CpG site near androgen receptor transcription start site (-9) in human T47D cells by sodium bisulfite sequencing analysis; assay type: functional, cell-based; outline: as §1
T47D [5] = test: Inhibition of PR-B gene expression in human T47D cells at 25 nM by syber green assay in presence of 10 nM estradiol; assay type: functional, cell-based
T47D [6] = test: Inhibition of androgen receptor expression in human T47D cells after 12 days at 100 nM by syber green assay; assay type: functional, cell-based
Outline: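 AR expression in T47D cells, grown in RPMI-1640 with 10% FBS, NEAA and insulin. Plated antibiotic-free two days before Oligofectamine transfection with 100 nM duplex RNA; medium replaced after 24 h. TRIzol total RNA. SYBR Green real-time PCR: 50 °C 2 min, 95 °C 10 min, 40 cycles of 95 °C 15 s and 60 °C 1 min.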

T47D [7] = test: Effect of DNA methylation at (-178) CpG site near androgen receptor transcription start site (-9) in human T47D cells by sodium bisulfite sequencing analysis; assay type: functional, cell-based; outline: as §1
T47D [8] = test: Effect of DNA methylation at (-57) CpG site near androgen receptor transcription start site (-9) in human T47D cells by sodium bisulfite sequencing analysis; assay type: functional, cell-based; outline: as §1
T47D [9] = test: Effect of DNA methylation at (+43) CpG site near androgen receptor transcription start site (-9) in human T47D cells by sodium bisulfite sequencing analysis; assay type: functional, cell-based; outline: as §1
T47D [10] = test: Effect of DNA methylation at (+11) CpG site near androgen receptor transcription start site (-9) in human T47D cells by sodium bisulfite sequencing analysis; assay type: functional, cell-based
Outline: (§2)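 T47D cells grown in RPMI-1640 with 10% FBS, 0.5% NEAA, insulin and P/S at 37 °C, 5% CO2. They were plated at 80,000 cells/well 2 days before lipid transfection with 25 nM or 100 nM duplex, with medium changed at 24 h. Cells were harvested 5 days post-transfection. 100 ng bisulfite-treated DNA was PCR-amplified, and products were TA-cloned. 5–15 colonies per plate were sequenced.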

T47D [11] = test: Effect of DNA methylation at (-126) CpG site near androgen receptor transcription start site (-9) in human T47D cells by sodium bisulfite sequencing analysis; assay type: functional, cell-based; outline: as §1
T47D [12] = test: Inhibition of PR-A mRNA gene expression in human T47D cells at 100 nM by syber green assay; assay type: functional
Outline: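 T47D cells plated at 80,000/well without antibiotics two days before Oligofectamine transfection with agRNA duplex (25 or 100 nM final); medium changed at 24 h, harvest day 5 unless stated otherwise. TRIzol total RNA; PR mRNA by real-time PCR with SYBR Green: 50 °C 2 min, 95 °C 10 min, 40 cycles 95 °C 15 s/60 °C 1 min.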

T47D [13] = test: Effect of DNA methylation at (-31) CpG site near androgen receptor transcription start site (-9) in human T47D cells by sodium bisulfite sequencing analysis; assay type: functional, cell-based; outline: as §1
T47D [14] = test: Effect of DNA methylation at (-132) CpG site near androgen receptor transcription start site (-9) in human T47D cells by sodium bisulfite sequencing analysis; assay type: functional, cell-based; outline: as §1
T47D [15] = test: Effect of DNA methylation at (-52) CpG site near androgen receptor transcription start site (-9) in human T47D cells by sodium bisulfite sequencing analysis; assay type: functional, cell-based; outline: as §1
T47D [16] = test: Effect of DNA methylation at (-124) CpG site near androgen receptor transcription start site (-9) in human T47D cells by sodium bisulfite sequencing analysis; assay type: functional, cell-based; outline: as §1
T47D [17] = test: Effect of DNA methylation at (-122) CpG site near androgen receptor transcription start site (-9) in human T47D cells by sodium bisulfite sequencing analysis; assay type: functional, cell-based; outline: as §1
T47D [18] = test: Effect of DNA methylation at (+19) CpG site near androgen receptor transcription start site (-9) in human T47D cells by sodium bisulfite sequencing analysis; assay type: functional, cell-based; outline: as §2
T47D [19] = test: Inhibition of PR-A gene expression in human T47D cells at 25 nM by syber green assay in presence of 10 nM estradiol; assay type: functional, cell-based
T47D [20] = test: Effect of DNA methylation at (-43) CpG site near androgen receptor transcription start site (-9) in human T47D cells by sodium bisulfite sequencing analysis; assay type: functional, cell-based; outline: as §1
T47D [21] = test: Effect of DNA methylation at (+1) CpG site near androgen receptor transcription start site (-9) in human T47D cells by sodium bisulfite sequencing analysis; assay type: functional, cell-based; outline: as §2
T47D [22] = test: Effect of DNA methylation at (+43) CpG site near androgen receptor transcription start site (-13) in human T47D cells by sodium bisulfite sequencing analysis; assay type: functional, cell-based; outline: as §1
T47D [23] = test: Effect of DNA methylation at (-122) CpG site near androgen receptor transcription start site (-13) in human T47D cells by sodium bisulfite sequencing analysis; assay type: functional, cell-based; outline: as §1
T47D [24] = test: Effect of DNA methylation at (-36) CpG site near androgen receptor transcription start site (-13) in human T47D cells by sodium bisulfite sequencing analysis; assay type: functional, cell-based; outline: as §1
T47D [25] = test: Effect of DNA methylation at (-178) CpG site near androgen receptor transcription start site (-13) in human T47D cells by sodium bisulfite sequencing analysis; assay type: functional, cell-based; outline: as §1
T47D [26] = test: Effect of DNA methylation at (-167) CpG site near androgen receptor transcription start site (-13) in human T47D cells by sodium bisulfite sequencing analysis; assay type: functional, cell-based; outline: as §1
T47D [27] = test: Effect of DNA methylation at (-126) CpG site near androgen receptor transcription start site (-13) in human T47D cells by sodium bisulfite sequencing analysis; assay type: functional, cell-based; outline: as §1
T47D [28] = test: Effect of DNA methylation at (-52) CpG site near androgen receptor transcription start site (-13) in human T47D cells by sodium bisulfite sequencing analysis; assay type: functional, cell-based; outline: as §1
T47D [29] = test: Effect of DNA methylation at (-124) CpG site near androgen receptor transcription start site (-13) in human T47D cells by sodium bisulfite sequencing analysis; assay type: functional, cell-based; outline: as §1
T47D [30] = test: Effect of DNA methylation at (+1) CpG site near androgen receptor transcription start site (-13) in human T47D cells by sodium bisulfite sequencing analysis; assay type: functional, cell-based; outline: as §2
T47D [31] = test: Effect of DNA methylation at (+11) CpG site near androgen receptor transcription start site (-13) in human T47D cells by sodium bisulfite sequencing analysis; assay type: functional, cell-based; outline: as §2
T47D [32] = test: Effect of DNA methylation at (-57) CpG site near androgen receptor transcription start site (-13) in human T47D cells by sodium bisulfite sequencing analysis; assay type: functional, cell-based; outline: as §1
T47D [33] = test: Effect of DNA methylation at (-132) CpG site near androgen receptor transcription start site (-13) in human T47D cells by sodium bisulfite sequencing analysis; assay type: functional, cell-based; outline: as §1
T47D [34] = test: Effect of DNA methylation at (-172) CpG site near androgen receptor transcription start site (-13) in human T47D cells by sodium bisulfite sequencing analysis; assay type: functional, cell-based; outline: as §1
T47D [35] = test: Effect of DNA methylation at (+19) CpG site near androgen receptor transcription start site (-13) in human T47D cells by sodium bisulfite sequencing analysis; assay type: functional, cell-based; outline: as §2
T47D [36] = test: Effect of DNA methylation at (-31) CpG site near androgen receptor transcription start site (-13) in human T47D cells by sodium bisulfite sequencing analysis; assay type: functional, cell-based; outline: as §1
T47D [37] = test: Effect of DNA methylation at (-43) CpG site near androgen receptor transcription start site (-13) in human T47D cells by sodium bisulfite sequencing analysis; assay type: functional, cell-based; outline: as §1

Cc1cn(CC(=O)N(CCNC(=O)CN(CCNC(=O)CN(CCNC(=O)CN(CCNC(=O)CN(CCNC(=O)CN(CCNC(=O)CN(CCNC(=O)CN(CCNC(=O)CN(CCNC(=O)CN(CCNC(=O)CN(CCNC(=O)CN(CCNC(=O)CN(CCNC(=O)CN(CCNC(=O)CN(CCNC(=O)CN(CCNC(=O)CN(CCNC(=O)CN(CCNC(=O)CN(CCNC(=O)CN(CCNC(=O)CN)C(=O)Cn2ccc(N)nc2=O)C(=O)Cn2ccc(N)nc2=O)C(=O)Cn2cnc3c(N)ncnc32)C(=O)Cn2ccc(N)nc2=O)C(=O)Cn2ccc(N)nc2=O)C(=O)Cn2ccc(=O)[nH]c2=O)C(=O)Cn2ccc(N)nc2=O)C(=O)Cn2ccc(N)nc2=O)C(=O)Cn2ccc(N)nc2=O)C(=O)Cn2cnc3c(N)ncnc32)C(=O)Cn2cnc3c(=O)[nH]c(N)nc32)C(=O)Cn2ccc(N)nc2=O)C(=O)Cn2cnc3c(=O)[nH]c(N)nc32)C(=O)Cn2ccc(N)nc2=O)C(=O)Cn2ccc(N)nc2=O)C(=O)Cn2ccc(N)nc2=O)C(=O)Cn2ccc(N)nc2=O)C(=O)Cn2ccc(N)nc2=O)C(=O)Cn2ccc(=O)[nH]c2=O)CC(=O)NCCN(CC(=O)NCC(=O)O)C(=O)Cn2cc(C)c(=O)[nH]c2=O)c(=O)[nH]c1=O
inhibition at 0.1 µM (T47D [1]): 82%
Activity (T47D [2]): inactive
Activity (T47D [3]): inactive
Activity (T47D [4]): inactive
inhibition (T47D [5]): Active
inhibition (T47D [6]): Active
Activity (T47D [7]): inactive
Activity (T47D [8]): inactive
Activity (T47D [9]): inactive
Activity (T47D [10]): inactive
Activity (T47D [11]): inactive
inhibition at 0.1 µM (T47D [12]): 82%
Activity (T47D [13]): inactive
Activity (T47D [14]): inactive
Activity (T47D [15]): inactive
Activity (T47D [16]): inactive
Activity (T47D [17]): inactive
Activity (T47D [18]): inactive
inhibition (T47D [19]): Active
Activity (T47D [20]): inactive
Activity (T47D [21]): inactive

Cc1cn(CC(=O)N(CCNC(=O)CN(CCNC(=O)CN(CCNC(=O)CN(CCNC(=O)CN(CCNC(=O)CN(CCNC(=O)CN(CCNC(=O)CN(CCNC(=O)CN(CCNC(=O)CN(CCNC(=O)CN(CCNC(=O)CN(CCNC(=O)CN(CCNC(=O)CN(CCNC(=O)CN(CCNC(=O)CN(CCNC(=O)CN(CCNC(=O)CN(CCNC(=O)CN(CCNC(=O)CN(CCNC(=O)CN)C(=O)Cn2ccc(N)nc2=O)C(=O)Cn2ccc(=O)[nH]c2=O)C(=O)Cn2ccc(N)nc2=O)C(=O)Cn2ccc(=O)[nH]c2=O)C(=O)Cn2ccc(N)nc2=O)C(=O)Cn2ccc(N)nc2=O)C(=O)Cn2cnc3c(N)ncnc32)C(=O)Cn2ccc(N)nc2=O)C(=O)Cn2ccc(N)nc2=O)C(=O)Cn2ccc(=O)[nH]c2=O)C(=O)Cn2ccc(N)nc2=O)C(=O)Cn2ccc(N)nc2=O)C(=O)Cn2ccc(N)nc2=O)C(=O)Cn2cnc3c(N)ncnc32)C(=O)Cn2cnc3c(=O)[nH]c(N)nc32)C(=O)Cn2ccc(N)nc2=O)C(=O)Cn2cnc3c(=O)[nH]c(N)nc32)C(=O)Cn2ccc(N)nc2=O)C(=O)Cn2ccc(N)nc2=O)CC(=O)NCCN(CC(=O)NCC(=O)O)C(=O)Cn2cc(C)c(=O)[nH]c2=O)c(=O)[nH]c1=O
inhibition at 0.1 µM (T47D [1]): 100%
Activity (T47D [22]): inactive
Activity (T47D [23]): inactive
inhibition (T47D [5]): Active
inhibition (T47D [6]): Active
Activity (T47D [24]): inactive
Activity (T47D [25]): inactive
Activity (T47D [26]): inactive
Activity (T47D [27]): inactive
Activity (T47D [28]): inactive
Activity (T47D [29]): inactive
Activity (T47D [30]): inactive
Activity (T47D [31]): inactive
inhibition at 0.1 µM (T47D [12]): 100%
Activity (T47D [32]): inactive
Activity (T47D [33]): inactive
Activity (T47D [34]): inactive
Activity (T47D [35]): inactive
Activity (T47D [36]): inactive
inhibition (T47D [19]): Active
Activity (T47D [37]): inactive
